Hits are enriched below; roughly 2.2% of the tested compounds scored in any of these assays.
CSN inh: inhibitors of CSN-mediated cullin deneddylation, primary screen, biochemical, fluorescence polarization, uHTS. hit rate 0.38% among 360,000. COP9 signalosome complex subunit 5 (Homo sapiens), Q92905. AID 651999, 2013. Purified CSN, SCF-Nedd8-OG deneddylation. inhibition, % at 12.5 µM;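 active = pattern-corrected inhibition above about 35%, with an unprinted fluorescence ratio check between 0.5 and 1.5, limit read from the data, passing the limit was not always enough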
Target sequence (Q92905 whole entry, looked up, one chain of several): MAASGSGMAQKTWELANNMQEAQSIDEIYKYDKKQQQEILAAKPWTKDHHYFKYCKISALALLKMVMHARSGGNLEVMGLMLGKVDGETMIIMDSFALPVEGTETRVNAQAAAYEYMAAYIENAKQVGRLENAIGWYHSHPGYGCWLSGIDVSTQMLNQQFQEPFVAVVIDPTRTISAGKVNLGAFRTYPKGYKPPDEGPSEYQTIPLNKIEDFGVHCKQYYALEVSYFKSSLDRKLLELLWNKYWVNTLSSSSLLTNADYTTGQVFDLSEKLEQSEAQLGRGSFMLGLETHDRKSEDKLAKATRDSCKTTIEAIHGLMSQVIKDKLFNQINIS
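Test system: purified human Csn5 enzyme expressed in HEK293T cells. Amount: 0.24 nM enzyme. Reagent: SCFSkp2-Nedd8OG substrate at 10 nM final. Schedule: 90 min incubation of compound, enzyme and substrate at room temperature. Detection: fluorescence polarization. Read-out: % inhibition of substrate cleavage by Csn5.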
Myeloid diff MLP: induction of myeloid progenitor differentiation, primary screen, cell-based, flow cytometry, MLPCN library; ER-HoxA9 myeloid progenitors, lysozyme-GFP differentiation; calls only at 10 µM; hit rate 1% among 360,000; AID 624256, 2012;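 active = normalized GFP-positive differentiation at or above the plate's own cutoff, the solvent-only control mean plus 3 SD; inconclusive = no clear call, values can overlap the other calls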;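 also: cells exposed to compound for four days before flow analysis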
HNF4A DNA FP: change in binding of human HNF4A to DNA, primary screen, biochemical, fluorescence polarization, FITC-DNA; Hepatocyte nuclear factor 4-alpha (Homo sapiens), P41235; activity change, % at 10 µM; hit rate 0.3% among 360,000; 1 h; in the data active = activity change above about 30%, passing the limit was not always enough
Granule exo inh: LAMP-1 surface exposure blockers, TALL-104 cells – cell-based, flow cytometry, MLPCN library, primary screen. TALL-104 LAMP-1 surface exposure; cells stimulated with thapsigargin and PMA. inhibition, % at 10 µM. hit rate 0.66% among 360,000;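 active = inhibition above about 55%, limit read from the data; inconclusive = no clear call, values can overlap the other calls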
Numbers stand for hits; - = inactive; ? = inconclusive; . = no result given; + = active, no number.

SMILES	CSN inh	Myeloid diff MLP	HNF4A DNA FP	Granule exo inh
COc1cccc2c(C)nc(Nc3nc(CSc4nnc(C)s4)cc(=O)[nH]3)nc12	-	+	-	-
CC(C)(C)c1ccc(C(=O)NNC(=O)CCc2ccccc2)cc1	-	+	-	-
COc1cc(-c2c(-c3ccsc3)sc3ccccc23)cc(OC)c1OC	-	-	-	-
Cc1c(CCC(=O)O)c(=O)oc2cc3occ(-c4ccc(Br)cc4)c3cc12	-	+	-	-
COc1cccc(CN(C(=O)c2cc3ccccc3oc2=O)C2CCS(=O)(=O)C2)c1 (centres undefined)	-	-	-	-
Cn1nccc1C(=O)N1CCCC(N2CCN(c3cccc(C(F)(F)F)c3)CC2)C1 (centres undefined)	-	-	-	-
COC1=CC(=O)C=C(OC)C1=O	-	?	-	78
CC1=C(c2ccccc2)SC2=NCCN21	-	-	-	-
CCN1CCN(C(=O)c2cc(COc3ccc(C(C)=O)cc3OC)on2)CC1	-	-	-	?
Cn1cccc1/C=C1\SC(=O)N(c2ccccc2)C1=O	43	-	-	-
O=C(/C=C/c1cn(CC(O)CN2CCCCCC2)c2ccccc12)c1cccs1 (centres undefined)	-	+	-	-
C[C@H](NC(=O)c1ccccc1Cl)C(=O)NCCc1ccc(S(N)(=O)=O)cc1	-	-	-	-
Cc1ccccc1CSc1nnc(-c2ccco2)n1Cc1ccco1	-	+	-	-
COc1ccccc1Cc1c(C2CCCCC2)nc2ccc(Cl)cn12	59.9	-	-	-
C#CCOCCOCCOCCNc1nc(N2CCN(C(=O)CCCCCCCCCCNC(=O)Cn3cc(C[C@@H](C)O)nn3)CC2)nc(N2CCN(C(=O)CCCCCCCCCCNC(=O)[C@@H](CCSC)n3cc(CCO)nn3)CC2)n1	-	+	-	-
Cc1cc(C(F)(F)F)c(C#N)c(SCC(=O)Nc2nc3cc(Br)ccc3s2)n1	-	+	-	-
CCc1ccc(OCc2cccc(C(=O)N/N=C\c3cnn(C)c3C)c2)cc1	-	+	-	-
Cc1ccc(CNC(=O)CN(C)S(=O)(=O)c2cnc[nH]2)cc1	-	-	-	-
CCSc1nnc2ccc(-c3ccc(OC)c(OC)c3)nn12	-	+	-	-
CCCc1ccc(OCc2ccc(C(=O)N/N=C/c3cccnc3)o2)cc1	-	+	-	-
CCOc1ccc(C(C)=O)cc1N1C(=O)C2C3C=CC(C3)C2C1=O (centres undefined)	-	-	-	-
Cc1ccc(C(=O)CSc2nnc(CNc3nc(-c4ccccc4)cs3)n2C)cc1	-	-	114	-
O=C1C2C3C=CC(C3)C2S(=O)(=O)C2C3C=CC(C3)C12 (centres undefined)	-	-	-	-
COc1ccc(C(CNC(=O)CCC(=O)c2ccc(C)s2)N2CCOCC2)cc1 (centres undefined)	-	-	-	-
O=C(N/N=C/c1cccnc1)c1cc2ccccc2o1	-	-	-	-
SMILES	CSN inh	Myeloid diff MLP	HNF4A DNA FP	Granule exo inh
CC(C)Sc1nnc(SCC(=O)NCCCN2CCCC2=O)s1	-	-	-	-
CCN(CC)c1ccc(/C=C(\C#N)c2ccccn2)cc1	-	-	89	-
Cc1c2ccccc2nc2c(F)c(NC(C)C)c(F)c(F)c12	-	+	-	-
Cc1cccn2c(CNC3CCCc4ccccc43)c(C(=O)N3CCCCC3)nc12 (centres undefined)	-	-	-	-
COc1cccc(-c2nnc(SCC(=O)Nc3ccc(OC)c(OC)c3)n2N)c1	-	+	-	-
CCCC(C(=O)O)N1C(=O)/C(=C/c2cccn2C)SC1=S (centres undefined)	89	-	-	-
CSc1ccc(CN2CCC(C)(Oc3cccc(Cl)c3)C2)cc1 (centres undefined)	-	-	-	-
COc1ccc(CCN2CN(S(=O)(=O)c3ccccc3)c3nc4ccccc4nc32)cc1	-	-	-	-
Nc1nn(-c2cccc(F)n2)cc1-c1ccccc1	-	-	39	-
Cc1ccc(S(=O)(=O)Nc2ccc(-c3nc4ccc(C)cc4s3)cc2)cc1	-	-	-	-
COc1ccccc1C(C(C(=O)c1ccccc1)N1CCOCC1)N1CCOCC1 (centres undefined)	-	-	-	-
CC(=O)Nc1ccc(/C=C/c2ccc3cccc([N+](=O)[O-])c3n2)cc1	-	+	-	-
CCOC(=O)C1CCCN(S(=O)(=O)c2ccc3ccccc3c2)C1 (centres undefined)	-	-	-	-
CCOc1ccc(C(C)=O)cc1N1C(=O)C2C3C=CC(O3)C2C1=O (centres undefined)	-	-	-	104.6
Cc1cc(C)cc(NC(=O)Cn2nnc(C(=O)NCCc3ccccc3)c2N)c1	37	?	-	-
COc1ccc(OC)c(S(=O)(=O)NC2CCN(Cc3ccccc3)CC2)c1	-	-	-	-
CC1(c2ccc(OC(F)F)cc2)NC(=O)N(CC(=O)Nc2ccc(Cl)cc2F)C1=O (centres undefined)	-	-	-	-
O=C(NCc1cccnc1)c1cccc(NS(=O)(=O)c2ccc(Br)cc2)c1	-	.	-	-
CCCn1c(N)c(N(CCOC)C(=O)c2cccc(Cl)c2)c(=O)[nH]c1=O	-	-	-	-
COC(=O)C(Cc1ccc(O)cc1)NC(=O)c1ccc2c(c1)OCCO2 (centres undefined)	-	-	-	-
Cc1cc(C(=O)N2CCCC(N3CCN(Cc4ccc5c(c4)OCO5)CC3)C2)n[nH]1 (centres undefined)	-	-	-	-
S=C(NCc1ccccc1)NCc1ccc(CNC(=S)NCc2ccccc2)cc1	-	-	-	-
COc1ccccc1N(C(=O)CCl)c1cn(C(C)=O)c2ccccc12	-	-	-	-
C=CCN1C(=O)/C(=C/c2ccc(O)c(OC)c2)S/C1=N/c1nccs1	83	-	95	-
Cc1cc(Cl)c2oc(C(=O)N(C)CC3CCOCC3)c(C)c2c1	-	-	-	-
SMILES	CSN inh	Myeloid diff MLP	HNF4A DNA FP	Granule exo inh
Cc1ccccc1NC(=O)n1ncc2cc(Cl)ccc21	-	-	-	-
Brc1ccc2c(c1)OCCOCCOc1cc(Br)ccc1OCCOCCOCCO2	-	?	-	60.2
COc1ccc(-c2cc(=O)oc3c(C)c(OCC(=O)Nc4cccnc4)ccc23)cc1	89.6	-	-	-
CCc1ccc(-c2cc(C(F)(F)F)n3nc(C(=O)Nc4c(C)nn(Cc5ccccc5C)c4C)cc3n2)s1	-	+	-	-
COc1ccc(N2CC(C(=O)NC3CCSC3=O)CC2=O)cc1 (centres undefined)	-	-	-	-
Cc1ccc(Nc2ncnc3sc(C)c(C)c23)cc1C	-	+	-	-
O=C(COC(=O)c1ccccc1Br)Nc1cccnc1Cl	-	-	-	-
CCCn1c(N)c(N(CCOC)C(=O)c2cc(C)cc(C)c2)c(=O)[nH]c1=O	-	-	34.6	-
Cc1cc(N2CCOCC2)ccc1/C=C1\SC(=O)N(C(C)C)C1=O	-	-	-	-
Cc1ccc(Cl)cc1N1CCN(S(=O)(=O)c2cn(C)cn2)CC1	-	-	-	-
CC(=O)Nc1cc2c3c(cccc3c1)-c1ccccc1-2	-	+	-	-
CC(=O)Nc1ccc(NC(=O)C2Cc3c(-c4ccc5c(c4)OCO5)ccnc3O2)cc1 (centres undefined)	-	-	-	-
